Source: ChEMBL document CHEMBL4002570, “Synthesis and cytostatic properties of polyfunctionalized furanoallocolchicinoids” (Eur J Med Chem, 2017)
Active and inactive are the calls of the source.

Columns and labels:
BXPC-3 = experiment: Cytotoxicity against 2D culture of human BxPC3 cells measured after 72 hrs by MTT assay; type: functional, cell-based; conditions: BXPC-3, 72 h
Procedure, shortened: (§1)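 Cells (tumor lines and HaCaT in DMEM with 10% FCS; bone-marrow MSC at passages 2-6) seeded at 3x10⁵ cells/mL 24 h before and allowed to adhere. Compounds dissolved in DMSO (20 mM stock), diluted 20 µM to 0.1 nM, exposed 72 h. MTT added for the last 6 h, formazan dissolved in DMSO, OD read at 540 nm. IC50 taken from titration curves.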

PANC-1 [1] = experiment: Cytotoxicity against 2D culture of human PANC1 cells measured after 72 hrs by MTT assay; type: functional, cell-based; conditions: PANC-1, 72 h; procedure, shortened: as §1
COLO357 [2] = experiment: Cytotoxicity against 2D culture of human Colo-357 cells measured after 72 hrs by MTT assay; type: functional, cell-based; conditions: COLO357, 72 h; procedure, shortened: as §1
MIA PaCa-2 [3] = experiment: Cytotoxicity against 2D culture of human MIAPaCa2 cells measured after 72 hrs by MTT assay; type: functional, cell-based; conditions: MIA PaCa-2, 72 h; procedure, shortened: as §1
A549 = experiment: Cytotoxicity against 2D culture of human A549 cells measured after 72 hrs by MTT assay; type: functional, cell-based; conditions: A549, 72 h; procedure, shortened: as §1
[4] = Cytotoxicity against 2D culture of human MSC measured after 72 hrs by MTT assay; type: cell-based; procedure, shortened: as §1
EA.hy 926 [5] = experiment: Cytotoxicity against 2D culture of human EAhy926 cells measured after 72 hrs by MTT assay; type: cell-based; conditions: EA.hy 926, 72 h; procedure, shortened: as §1
HaCaT = experiment: Cytotoxicity against 2D culture of human HaCaT cells measured after 72 hrs by MTT assay; type: cell-based; procedure, shortened: as §1
EA.hy 926 [6] = experiment: Cytotoxicity against 3D culture of human EAhy926 cells up to 10000 nM measured after 72 hrs by MTT assay; type: cell-based; conditions: ea.hy 926, 72 h
Procedure, shortened: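 Spheroids formed on polyHEMA-coated plates before drug addition, then handled like 2D MTT: dilutions from 20 µM to 0.1 nM, 72 h exposure, MTT for the final 6 h, DMSO solubilization, OD at 540 nm. Inhibition index = 1 − OD(exp)/OD(control); IC50 read at the 50% cutoff.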

COLO357 [7] = experiment: Induction of apoptosis in 2D culture of human Colo-357 cells assessed as accumulation at G2/M phase at 1 uM measured after 72 hrs by propidium iodide staining based flow cytometry; type: functional, cell-based
Procedure, shortened: (§2)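 Cultures (2D or polyHEMA spheroids) exposed to 1 µM for 72 h. Cells trypsinized, washed in ice-cold PBS, fixed in 70% ethanol for 2 h at −20 °C, stained with propidium iodide 50 µg/ml plus […] 10 µg/ml. Flow cytometry with 2000 events. Phase distribution gated on dot plots; apoptotic cells excluded in 3D histograms.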

MIA PaCa-2 [8] = experiment: Induction of apoptosis in 2D culture of human MIAPaCa2 cells assessed as accumulation at G2/M phase at 1 uM measured after 72 hrs by propidium iodide staining based flow cytometry; type: functional, cell-based
COLO357 [9] = experiment: Induction of apoptosis in 3D culture of human Colo-357 cells assessed as accumulation at G2/M phase at 1 uM measured after 72 hrs by propidium iodide staining based flow cytometry; type: functional, cell-based; procedure, shortened: as §2
MIA PaCa-2 [10] = experiment: Induction of apoptosis in 3D culture of human MIAPaCa2 cells assessed as accumulation at G2/M phase at 1 uM measured after 72 hrs by propidium iodide staining based flow cytometry; type: functional, cell-based; procedure, shortened: as §2
COLO357 [11] = experiment: Disruption of mitotic spindle in human Colo-357 cells at 1 uM measured after 72 hrs by Hoechst 33342 staining based confocal microscopic analysis; type: functional, cell-based
COLO357 [12] = experiment: Induction of beta-tubulin expression in human Colo-357 cells at 1 uM measured after 24 hrs by Hoechst 33342 staining based confocal microscopic analysis; type: functional, cell-based
Procedure, shortened: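 Colo-357 in 2D exposed to 1 µM for 24 h, fixed, then stained with anti-β-tubulin antibody (red) and Hoechst 33342. Confocal imaging; mean fluorescence intensity from red pixel counts over several fields; significance taken at p<0.05.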

COLO357 [13] = experiment: Induction of total tubulin expression in 3D culture of human Colo-357 cells measured after 48 hrs by propidium iodide staining based flow cytometry; type: functional, cell-based
Procedure, shortened: (§3)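 Spheroids on polyHEMA exposed to 1 µM for 48 h, trypsinized, permeabilized, stained with anti-tubulin antibody and phalloidin-AlexaFluor488 for F-actin, and analyzed by flow cytometry.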

COLO357 [14] = experiment: Induction of beta-tubulin expression in human Colo-357 cells assessed as mean fluorescence intensity at 1 uM measured after 24 hrs by Hoechst 33342 staining based confocal microscopic analysis (reference value: 52 +/- 12); type: functional
COLO357 [15] = experiment: Induction of F-actin expression in 3D culture of human Colo-357 cells at 1 uM measured after 48 hrs by propidium staining based flow cytometry; type: functional, cell-based; procedure, shortened: as §3
MIA PaCa-2 [16] = experiment: Induction of F-actin expression in 3d culture of human MIAPaCa2 cells at 1 uM measured after 48 hrs by propidium staining based flow cytometry; type: functional, cell-based; procedure, shortened: as §3
COLO357 [17] = experiment: Induction of mitochondrial membrane hyperpolarization in 3D culture of human Colo-357 cells at 1 uM measured after 48 hrs by DiOC6 dye based flow cytometry; type: functional, cell-based
Procedure, shortened: (§4)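 Spheroids on polyHEMA exposed to 1 µM for 48 h, trypsinized. Live cells stained for 1 h with DiOC₆ (mitochondrial potential), LysoTrackerRed (lysosomal potential) or propidium iodide (membrane permeability), then analyzed by flow cytometry.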

MIA PaCa-2 [18] = experiment: Induction of mitochondrial membrane hyperpolarization in 3D culture of human MIAPaCa2 cells at 1 uM measured after 48 hrs by DiOC6 dye based flow cytometry; type: functional, cell-based; procedure, shortened: as §4
COLO357 [19] = experiment: Induction of lysosomal membrane hyperpolarization in 3D culture of human Colo-357 cells at 1 uM measured after 48 hrs by LysoTrackRed dye based flow cytometry; type: functional, cell-based; procedure, shortened: as §4
MIA PaCa-2 [20] = experiment: Induction of lysosomal membrane hyperpolarization in 3D culture of human MIAPaCa2 cells at 1 uM measured after 48 hrs by LysoTrackRed dye based flow cytometry; type: functional, cell-based; procedure, shortened: as §4
COLO357 [21] = experiment: Induction of cell membrane permeability in 3D culture of human Colo-357 cells at 1 uM measured after 48 hrs by propidium iodide staining based flow cytometry; type: functional; procedure, shortened: as §4
MIA PaCa-2 [22] = experiment: Induction of cell membrane permeability in 3D culture of human MIAPaCa2 cells at 1 uM measured after 48 hrs by propidium iodide staining based flow cytometry; type: functional; procedure, shortened: as §4
PANC-1 [23] = experiment: Disruption of preformed spheroids in human PANC1 cells at 1 uM measured after 48 hrs by propidium staining based flow cytometry; type: functional, cell-based
MIA PaCa-2 [24] = experiment: Disruption of preformed spheroids in human MIAPaCa2 cells at 1 uM measured after 48 hrs by propidium staining based flow cytometry; type: functional, cell-based
COLO357 [25] = experiment: Disruption of preformed spheroids in human Colo-357 cells at 1 uM measured after 48 hrs by propidium staining based flow cytometry; type: functional, cell-based

SMILES	IC50 (BXPC-3) [nM]	IC50 (PANC-1 [1]) [nM]	IC50 (COLO357 [2]) [nM]	IC50 (MIA PaCa-2 [3]) [nM]	IC50 (A549) [nM]	IC50 [4] [nM]	IC50 (EA.hy 926 [5]) [nM]	IC50 (HaCaT) [nM]	Activity (EA.hy 926 [6])	Activity (COLO357 [7])	Activity (MIA PaCa-2 [8])	Activity (COLO357 [9])	Activity (MIA PaCa-2 [10])	Activity (COLO357 [11])	Activity (COLO357 [12])	Activity (COLO357 [13])	Flu intensity (COLO357 [14])	Activity (COLO357 [15])	Activity (MIA PaCa-2 [16])	Activity (COLO357 [17])	other results
COc1cc2c(c(OC)c1OC)-c1cc3cc(COC(C)=O)oc3cc1C(=O)CC2	16	16	16	16	80	–	–	–	–	–	–	–	–	–	–	–	–	–	–	–	–
COc1cc2c(c(OC)c1OC)-c1cc3cc(C(C)O)oc3cc1C(=O)CC2 (centres undefined)	80	70	100	> 100	40	–	–	–	–	–	–	–	–	–	–	–	–	–	–	–	–
COc1cc2c(c(OC)c1OC)-c1cc3cc(CO)oc3cc1C(O)CC2 (centres undefined)	16	16	16	16	16	> 800	> 800	16	Non-Toxic	Active	Active	Active	Active	Active	Active	Active	110	Active	Active	Active	Activity (MIA PaCa-2 [18]): Active; Activity (COLO357 [19]): Active; Activity (MIA PaCa-2 [20]): Active; Activity (COLO357 [21]): Active; Activity (MIA PaCa-2 [22]): Active; Activity (PANC-1 [23]): Active; Activity (MIA PaCa-2 [24]): Active; Activity (COLO357 [25]): Active
COc1cc2c(c(OC)c1OC)-c1cc3cc(CCO)oc3cc1C(O)CC2 (centres undefined)	400	400	> 400	> 400	400	–	–	–	–	–	–	–	–	–	–	–	–	–	–	–	–
COc1cc2c(c(OC)c1OC)-c1cc3cc(CCO)oc3cc1C(=O)CC2	400	400	> 400	> 400	400	–	–	–	–	–	–	–	–	–	–	–	–	–	–	–	–
COc1cc2c(c(OC)c1OC)-c1ccc(OC)c(=O)cc1[C@@H](NC(C)=O)CC2 [COLCHICINE]	80	80	160	160	400	> 800	> 800	80	Non-Toxic	Active	Active	Active	Active	Active	Active	Active	74	inactive	Active	Active	Activity (MIA PaCa-2 [18]): Active; Activity (COLO357 [19]): Active; Activity (MIA PaCa-2 [20]): Active; Activity (COLO357 [21]): Active; Activity (MIA PaCa-2 [22]): Active; Activity (PANC-1 [23]): Active; Activity (MIA PaCa-2 [24]): Active; Activity (COLO357 [25]): Active
COc1cc2c(c(OC)c1OC)-c1cc3cc(C(C)O)oc3cc1C(O)CC2 (centres undefined)	30	30	64	64	80	–	–	–	–	–	–	–	–	–	–	–	–	–	–	–	–
COc1cc2c(c(OC)c1OC)-c1cc3cc(CO)oc3cc1C(=O)CC2	16	16	16	64	16	> 800	> 800	16	Non-Toxic	Active	Active	Active	Active	Active	Active	Active	73	inactive	Active	Active	Activity (MIA PaCa-2 [18]): Active; Activity (COLO357 [19]): Active; Activity (MIA PaCa-2 [20]): Active; Activity (COLO357 [21]): Active; Activity (MIA PaCa-2 [22]): Active; Activity (PANC-1 [23]): Active; Activity (MIA PaCa-2 [24]): Active; Activity (COLO357 [25]): Active
